Laboratory results: ChEMBL document CHEMBL1157181, “Novel antioxidant agents deriving from molecular combination of Vitamin C and NO-donor moieties” (Bioorg Med Chem, 2008)
Active and inactive are the calls of the source. The calls are words filed in the database; no cut-off is given here.

What was measured:
Hepatocyte [1] = assay: Antioxidant activity Wistar rat hepatocyte membrane assessed as Fe(3+)-ADP/NADPH-induced lipid peroxidation by TBA assay; format: functional, cell-based
Method in brief: (§1)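 Microsomes from male Wistar rat liver (180–200 g) in Tris-HCl/KCl pH 7.4 (2 mg protein/mL) with ADP 1 mM and FeCl3 50 μM, plus compound in DMSO (≤5%). Peroxidation started with NADPH 0.4 mM at 37 °C and sampled to 30 min. TBARS read at 543 nm against an MDA standard. Inhibition is taken from the 30-min plateau, with IC50 by nonlinear regression.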

Aorta [2] = assay: Vasorelaxation activity in Wistar rat thoracic aorta assessed as inhibition of L-phenylephrine-induced contraction; format: functional, tissue-based
Method in brief: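 Endothelium-denuded thoracic aorta strips from male Wistar rats (180–200 g) equilibrated 120 min and contracted with 1 μM L-phenylephrine. At plateau, cumulative concentrations of the test agent are added. EC50 is given ± SEM (μM).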

Aorta [3] = assay: Vasorelaxation activity in Wistar rat thoracic aorta assessed as inhibition of L-phenylephrine-induced contraction in presence of 1 uM 1H-[1,2,4]oxadiazolo[4,3-a]quinoxalin-1-one; format: functional, tissue-based
Method in brief: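 Denuded Wistar rat aortic strips with 1 μM ODQ added to the bath 5 min before contraction with 1 μM L-phenylephrine. Cumulative relaxant concentrations are added at plateau, and EC50 is given ± SEM (μM).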

[4] = Dissociation constant, pKa of the compound; format: physicochemical
Method in brief: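 Potentiometric titration, at least four runs per compound, of about 1 mM aqueous solutions with ionic strength 0.15 M (KCl). Solutions acidified to pH 1.8 with 0.5 N HCl, then titrated with standardised 0.5 N KOH to pH 10.5, under argon at 25.0 ± 0.1 °C. For poorly soluble compounds, at least five titrations in 15-50 wt% methanol, extrapolated to zero cosolvent (Yasuda-Shedlovsky).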

[5] = Distribution coefficient, log D at pH 1.0 after 4 hrs by shake flask method; format: physicochemical; conditions: octanol/water
Method in brief: (§2)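 Shake-flask n-octanol/buffer partition at room temperature, pH 1.0 (HCl) or pH 7.4 (phosphate), ionic strength 0.15 M KCl. Phases are presaturated by shaking for 4 h. Solute is about 0.1 mM in the aqueous phase, shaken about 20 min and centrifuged. Aqueous concentration is read by UV at λmax, with at least seven log D values per compound.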

[6] = Distribution coefficient, log D at pH 7.4 after 4 hrs by shake flask method; format: physicochemical; conditions: octanol/water; method in brief: as §2
Hepatocyte [7] = assay: Antioxidant activity Wistar rat hepatocyte membrane assessed as Fe(3+)-ADP/NADPH-induced lipid peroxidation at 1 mM by TBA assay; format: functional, cell-based; method in brief: as §1
[8] = Distribution coefficient, log D at pH 7.4 after 4 hrs; format: physicochemical; conditions: octanol/water; method in brief: as §2
Hepatocyte [9] = assay: Antioxidant activity Wistar rat hepatocyte membrane assessed as Fe(3+)-ADP/NADPH-induced lipid peroxidation at 50 uM by TBA assay; format: functional; method in brief: as §1

For `NC(=O)c1c(COC2=C(O)C(=O)OC2C(O)CO)no[n+]1[O-]` (configuration not stated), which IC50 (Hepatocyte [1]) is on record?
The IC50 was over 1000 µM.

What about the EC50 (Aorta [2]) of the same compound?
The EC50 was 6 µM.

What about the EC50 (Aorta [3]) of the same compound?
The EC50 was over 100 µM.

What about the pKa [4] of the same compound?
The pKa was 7.07.

And the logD at 4 h [5]?
Its logD at 4 h is -0.99.

What about the logD at 4 h [6] of the same compound?
Its logD at 4 h is -1.44.

For `O=C1OC(C(O)CO)C(OCCCCCCO[N+](=O)[O-])=C1O` (configuration not stated), which IC50 (Hepatocyte [1]) is on record?
The IC50 was 80 µM.

And the EC50 (Aorta [2])?
Its EC50 is 2.1 µM.

And the EC50 (Aorta [3])?
Its EC50 is over 100 µM.

What about the pKa [4] of the same compound?
The pKa was 7.6.

And the logD at 4 h [5]?
Its logD at 4 h is 0.86.

What about the logD at 4 h [6] of the same compound?
Its logD at 4 h is 0.76.

With `O=C1OC(C(O)CO)C(OCCCOc2no[n+]([O-])c2S(=O)(=O)c2ccccc2)=C1O` (configuration not stated) as the compound, how does the IC50 (Hepatocyte [1]) read?
Its IC50 is 80 µM.

What about the EC50 (Aorta [2]) of the same compound?
Its EC50 is 0.034 µM.

And the EC50 (Aorta [3])?
The EC50 was 7 µM.

And the pKa [4]?
Its pKa is 7.62.

And the logD at 4 h [5]?
Its logD at 4 h is 1.18.

And the logD at 4 h [6]?
Its logD at 4 h is 0.98.

Which results are given for `O=C1OC(C(O)CO)C(O)=C1OCCCO[N+](=O)[O-]` (configuration not stated)?
Activity (Hepatocyte [7]): inactive; pKa [4]: 3.19; logD at 4 h [5]: -0.26; logD at 4 h [8]: < -2

For `COC1=C(O)[C@@H]([C@@H](O)CO)OC1=O`, which Activity (Hepatocyte [7]) is on record?
The Activity was “inactive”.

What about the pKa [4] of the same compound?
The pKa was 3.23.

What about the logD at 4 h [5] of the same compound?
The logD at 4 h was -1.44.

What about the logD at 4 h [8] of the same compound?
The logD at 4 h was under -2.

Which IC50 (Hepatocyte [1]) does the source give for `O=C1OC(C(O)CO)C(O)=C1OCCCCCCO[N+](=O)[O-]` (configuration not stated) here?
Its IC50 is over 1000 µM.

What about the EC50 (Aorta [2]) of the same compound?
Its EC50 is 7.1 µM.

And the EC50 (Aorta [3])?
The EC50 was over 100 µM.

What about the pKa [4] of the same compound?
Its pKa is 3.56.

And the logD at 4 h [5]?
Its logD at 4 h is 0.84.

And the logD at 4 h [6]?
Its logD at 4 h is -1.93.

For `O=C1O[C@H]([C@@H](O)CO)C(O)=C1O` [ASCORBIC ACID], which Activity (Hepatocyte [9]) is on record?
The Activity was 77%.

And the logD at 4 h [5]?
Its logD at 4 h is -1.65.

Which IC50 (Hepatocyte [1]) does the source give for `O=C1OC(C(O)CO)C(OCCCO[N+](=O)[O-])=C1O` (configuration not stated) here?
Its IC50 is 454 µM.

What about the EC50 (Aorta [2]) of the same compound?
The EC50 was 55 µM.

What about the EC50 (Aorta [3]) of the same compound?
Its EC50 is over 100 µM.

What about the pKa [4] of the same compound?
Its pKa is 7.55.

What about the logD at 4 h [5] of the same compound?
Its logD at 4 h is -0.48.

And the logD at 4 h [6]?
Its logD at 4 h is -0.55.

Which results are given for `O=C1OC(C(O)CO)C(OCCCCC(CO[N+](=O)[O-])O[N+](=O)[O-])=C1O` (configuration not stated)?
IC50 (Hepatocyte [1]): 28 µM; EC50 (Aorta [2]): 0.72 µM; EC50 (Aorta [3]): > 100 µM; pKa [4]: 7.64; logD at 4 h [5]: 0.78; logD at 4 h [6]: 0.66

With `COC1=C(O)C(=O)O[C@@H]1[C@@H](O)CO` as the compound, how does the IC50 (Hepatocyte [1]) read?
Its IC50 is over 1000 µM.

What about the pKa [4] of the same compound?
The pKa was 7.54.

What about the logD at 4 h [5] of the same compound?
The logD at 4 h was -1.41.

What about the logD at 4 h [6] of the same compound?
The logD at 4 h was -1.61.

With `O=C1OC(C(O)CO)C(O)=C1OCCCOc1no[n+]([O-])c1-c1ccccc1` (configuration not stated) as the compound, how does the IC50 (Hepatocyte [1]) read?
Its IC50 is 392 µM.

And the EC50 (Aorta [2])?
The EC50 was 32 µM.

What about the EC50 (Aorta [3]) of the same compound?
The EC50 was over 100 µM.

And the pKa [4]?
Its pKa is 3.44.

And the logD at 4 h [5]?
Its logD at 4 h is 1.71.

And the logD at 4 h [6]?
Its logD at 4 h is -1.35.

For `O=C1OC(C(O)CO)C(OCCCOc2no[n+]([O-])c2-c2ccccc2)=C1O` (configuration not stated), which IC50 (Hepatocyte [1]) is on record?
The IC50 was 17 µM.

And the EC50 (Aorta [2])?
The EC50 was 3.8 µM.

And the EC50 (Aorta [3])?
Its EC50 is 80.9 µM.

And the pKa [4]?
Its pKa is 7.6.

What about the logD at 4 h [5] of the same compound?
Its logD at 4 h is 1.53.

And the logD at 4 h [6]?
Its logD at 4 h is 1.13.
